High-throughput results (PubChem BioAssay)
XBP1 UPR activ – adaptive UPR (XBP1) activation; CHO-XBP1 luciferase reporter, IRE1-XBP1 UPR activation, luminescence; percent of tunicamycin response, DMSO as zero; activation, % at 20 µM; 0.33% of 330,000 active;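 active means versus positive control, 20 µM dose yields 30% or more activation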;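 further: 100% = tunicamycin at 10 µg/mL and 0% = DMSO only wells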
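Assay system: CHO-XBP1 luciferase reporter cells; Schedule: 6 h treatment, 37 °C; Detection: glow luminescence from Steady-Glo reagent; Benchmarks: high control tunicamycin 10 µg/mL final, low control DMSO vehicle only.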
Mdm2 ligase inh – Mdm2 E3 ligase (human) inhibition; 0.11% of 210,000 active; signal enhancement, % at 5 µM; cell-based MDM2 ubiquitination luciferase reporter, 2 h; 0 = plate control, 100 = twice control, blank-subtracted; AID 1230; Q00987;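 active means signal enhancement of 30% or more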;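 further: luminescence tracks abundance of the self-degrading MDM2-luciferase fusion protein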
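test system = mammalian cells stably expressing self-ubiquitinating, self-degrading MDM2 E3–luciferase fusion | quantity = 2000 cells/well | incubation = cell settling 4 h, compound treatment 2 h, both 37 °C | signal = luminescence with SteadyLite reagent, 15 min at room temperature | evaluation = % enhancement relative to plate controls after blank subtraction | benchmarks = plate controls and plate blanks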
CHOP UPR activ – apoptotic UPR (CHOP) activation. CHO-CHOP luciferase reporter, luminescence; percent of tunicamycin response over DMSO baseline. activation, % at 10 µM. 0.34% of 330,000 active. AID 449763;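 active means at 10 µM dose, activation of 40% or more, normalized to positive control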;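 further: 100% = tunicamycin at 10 µg/mL and 0% = DMSO alone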
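Test system: CHO CHOP reporter cells. Input: 500 CHO-CHOP cells per well. Medium: F12 with 10% FBS. Technique: luciferase luminescence. Measure: percent activation relative to tunicamycin control. Dosing: 10 µM compound, 0.5% DMSO. Timing: 16-18 h cell attachment, then 6 h compound exposure, 37 °C.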
B2AR ag – human beta-2 adrenergic receptor agonism by FAP | P07550 | Am2.2-beta2AR cells, FAP receptor internalization, flow cytometry | response, % (no concentration beside the values) | 0.43% of 340,000 active | AID 504454;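 active means response above a set limit, near 3 SD of response in nonfluorescent compounds, cut at about 42% in these data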
Target sequence (P07550 whole entry, looked up): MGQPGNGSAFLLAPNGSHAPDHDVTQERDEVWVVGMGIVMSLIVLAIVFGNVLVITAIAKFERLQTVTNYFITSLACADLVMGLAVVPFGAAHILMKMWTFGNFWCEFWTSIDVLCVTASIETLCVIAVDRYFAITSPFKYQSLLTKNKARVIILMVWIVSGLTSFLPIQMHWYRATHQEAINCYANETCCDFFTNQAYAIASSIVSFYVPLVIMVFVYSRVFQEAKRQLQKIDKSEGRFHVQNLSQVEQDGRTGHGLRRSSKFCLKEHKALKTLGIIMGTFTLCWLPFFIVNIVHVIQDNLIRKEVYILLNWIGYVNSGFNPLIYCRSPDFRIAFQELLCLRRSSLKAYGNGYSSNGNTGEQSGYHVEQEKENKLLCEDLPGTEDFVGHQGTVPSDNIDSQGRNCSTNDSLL
Mdm2 MdmX PPI – inhibitors of human Mdm2/MdmX interaction. O15151+Q00987. SaOS-2 split-luciferase Mdm2/MdmX complementation, luminescence. inhibition, % at 8 µM. 3% of 330,000 active. AID 485346;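 active means inhibition of at least 50% at 8 µM in the primary screen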
Dynein cargo inh – dynein cargo transport inhibition; 3617.4 mouse cells, GR-EGFP nuclear translocation imaging; test concentration mostly 20 µM; stimulated with dexamethasone, 1 µM; active compounds read low; z-score, hits read low; 0.47% of 220,000 active;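 active means plate z-score of nuclear minus cytoplasmic receptor signal below a set negative limit, without overly bright fluorescence or cell loss, cut at about -3.5 in these data, passing the limit was not always enough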;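 further: z-score of nuclear minus cytoplasmic ring GR-EGFP intensity difference per well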
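Also added – dexamethasone, 1.0 µM final · Buffer or medium – tet-free, stripped-serum medium · Schedule – induction 48 h, compound 1 h, agonist 30 min · Detection – formaldehyde fixation, Hoechst nuclear stain, 10x automated fluorescence imaging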
Mdm2-MdmX conf – confirmation of human Mdm2/MdmX interaction inhibitors | Mdm2-MdmX binding, luminescent assay | 55% of 10,000 active | inhibition, % at 8 µM | shares compounds with Mdm2 MdmX PPI; in the data active means inhibition above about 40%
FLuc counter – full-length luciferase inhibition in Mdm2/MdmX counter-screen. AID 504607. shares compounds with Mdm2 MdmX PPI. inhibition, % at 8 µM. SaOS-2 full-length luciferase counterscreen, luminescence. 77% of 6,200 active;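 active means mean inhibition at 8 µM reaching about 37%, which flags the compound as non-specific, limit read from the data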;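 further: p53-null SaOS-2 cells with luciferase driven by a doxycycline-inducible promoter; compound on cells about two nights before reading with doxycycline added after day one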
Starred values were filed as active, the others as inactive; . = not tested or not shown. Hits are enriched below; roughly 3.7% of the tested compounds scored in any of these assays.

SMILES	XBP1 UPR activ	Mdm2 ligase inh	CHOP UPR activ	B2AR ag	Mdm2 MdmX PPI	Dynein cargo inh	Mdm2-MdmX conf	FLuc counter
O=C(O)C1C(c2ccccc2)c2ccccc2C(O)C1CO (stereo unspecified)	.	.	.	1	.	.	.	.
CCOC(=O)c1sc2nc(C)nc(NCc3ccccc3)c2c1C	7	.	1	-1	52*	.	26	113*
COC(=O)C1=C(O)/C(=C\c2ccc(CNS(=O)(=O)c3ccccc3)o2)N=C1C	-4	-2	0	-2	14	0.16	.	.
CN(C)CCCN(C(=O)c1ccc(S(=O)(=O)N2CCCCCC2)cc1)c1nc2c(F)cc(F)cc2s1	0	.	2	21	17	.	.	.
Cc1ccc2[nH]c(=O)c3cc(C(=O)N(C)c4ccc(C)c(C)c4)sc3c2c1	20	.	-2	2	65*	-1	40*	67*
CCc1ccccc1Oc1ccc(S(=O)(=O)N2CCN(C)CC2)cn1	-3	.	2	-1	8	.	.	.
O=C(c1ccc(-c2ccc([N+](=O)[O-])cc2)o1)N1CCCC(C(F)(F)F)C1 (stereo unspecified)	0	.	3	-7	-8	.	.	.
COc1ccc(S(=O)(=O)NCC(c2ccc3c(c2)OCO3)N2CCOCC2)cc1 (stereo unspecified)	0	.	1	3	10	.	.	.
COc1ccc(S(=O)(=O)N(C)C[C@H]2Oc3c(NC(=O)CCC(F)(F)F)cccc3C(=O)N([C@H](C)CO)C[C@@H]2C)cc1	-2	.	-1	-16	37	.	.	.
N#Cc1ccc(C(=O)Nc2ccc([N+](=O)[O-])cc2)c(F)c1	3	7	1	-1	11	0.43	.	.
CC1CCN(C(=O)c2ccc(S(=O)(=O)Cc3cccc(F)c3)c([N+](=O)[O-])c2)CC1	-2	2	3	-6	56*	-0.28	50*	72*
CC1CCN(Cc2c(C(=O)N/N=C/c3cccc(C(F)(F)F)c3)nnn2-c2nonc2N)CC1	5	.	1	-5	14	.	.	.
COc1ccc(-c2n(Cc3ccccc3)c3ccccc3[n+]2Cc2ccccc2)cc1	-2	-23	-2	8	89*	-0.42	89*	21
COc1cccc2sc(Nc3nnc(-c4ccccc4Cl)o3)nc12	5	-4	6	7	65*	-0.084	65*	54*
COc1ccc(OC)c2c1cc(C(=O)N[C@@H](C)C(=O)N[C@@H](C(=O)O)c1ccccc1)n2C	-4	.	8	1	6	.	.	.
COc1ccc(N2CCN(S(=O)(=O)c3cc(-c4cc(C)no4)ccc3C(C)C)CC2)cc1	-5	.	0	-6	51*	.	37	.
S=C1SCN(Cc2cccnc2)CN1Cc1cccnc1	-3	-1	14	3	79*	-0.29	77*	56*
COc1ccccc1N(CC(=O)N/N=C/c1c(O)ccc2ccccc12)S(C)(=O)=O	-2	-11	-3	17	77*	1.9	77*	26
COc1cc(/C=N/N=C(N)N)ccc1OCc1ccccc1Cl	14	-30	4	54*	100*	-3.1	39	74*
Cc1cccc2sc(N(CCN3CCOCC3)C(=O)CCS(=O)(=O)c3ccccc3)nc12	-1	.	4	9	69*	.	46*	68*
O=c1c2ccccc2[nH]c(=S)n1CCCN1CCN(c2ccccc2F)CC1	-3	.	3	3	66*	.	36	81*
Cc1ccc(N2CC(C(=O)OCC(=O)Nc3ccc(Cl)cc3)CC2=O)cc1 (stereo unspecified)	-1	.	1	-3	-1	.	.	.
CCN(CC)S(=O)(=O)c1ccc(C)c(C)c1	1	-10	-2	-3	2	-0.68	.	.
Brc1cccc(-c2nc3cccnc3nc2-c2cccc(Br)c2)c1	-1	.	0	-6	13	.	.	.
Oc1ccc2nnc3c(Br)cnn3c2c1	-2	.	-1	-1	1	.	.	.
SMILES	XBP1 UPR activ	Mdm2 ligase inh	CHOP UPR activ	B2AR ag	Mdm2 MdmX PPI	Dynein cargo inh	Mdm2-MdmX conf	FLuc counter
Cc1cccc(C)c1NC(=O)CN(C)C(=O)c1cccc(NS(=O)(=O)c2ccccc2)c1	-4	.	0	4	14	.	.	.
COc1ccc2[nH]c3c(c2c1)CCN1C(=O)C(CC(=O)NCCN2CCOCC2)C[C@H](C(=O)N2CCOCC2)[C@@]31CCC1CCCC1 (stereo partly specified)	3	.	1	-3	66*	.	-15	.
Cc1ccc(N=c2c([N+](=O)[O-])nn(-c3ccc4c(c3)OCCO4)n2O)cc1F	-3	-6	-3	-1	80*	0.79	95*	24
Cc1ccc(-c2nnc(CN3CCCCC3C)o2)cc1 (stereo unspecified)	-3	.	-1	-10	15	.	.	.
Cc1nc(SCc2nc3ccccc3[nH]2)c2oc3cc(Br)ccc3c2n1	14	.	-1	18	65*	.	12	.
NC1=NC[C@H](c2ccccc2)N1CCc1cc(C(F)(F)F)cc(C(F)(F)F)c1	2	4	2	-4	80*	1.7	68*	57*
CCN1CCN(c2ncnc3c2c(-c2ccccc2)cn3-c2ccc(F)cc2)CC1	-1	-14	0	-2	36	0.46	.	.
CC1CCCCN1C(=O)c1cccc(NC2=C(Cl)C(=O)N(Cc3ccccc3)C2=O)c1 (stereo unspecified)	-5	.	4	7	76*	.	28	.
Nc1nonc1C(=O)NCCNCc1ccccc1OCc1ccccc1F	-1	-7	-1	-7	56*	1.3	11	.
CC(=O)N(C(C)=O)n1c(C)nc2sc3c(c2c1=O)CCCC3	-1	-13	-2	-6	73*	3.1	80*	45*
COc1cc(Cl)c(S(=O)(=O)N2CCCC2)cc1Cl	3	-4	0	-3	-4	-0.052	.	.
COc1ccc(C(C)=O)cc1CSc1nnc(-c2ccc(Cl)cc2)n1-c1ccccc1	1	6	3	3	63*	-0.55	49*	26
CN(c1cccc(NC(=O)CN(c2ccc(C34CC5CC(CC(C5)C3)C4)cc2)S(C)(=O)=O)c1)S(C)(=O)=O	5	-5	32	7	76*	0.64	54*	78*
COc1ccccc1N1CCN(CCCNC(=O)C2CCCN(c3ncnc4c3nc3n4CCCCC3)C2)CC1 (stereo unspecified)	-4	.	-2	3	50*	.	10	.
CCN1CCN(S(=O)(=O)c2ccc(-c3cc(C)no3)s2)CC1	-9	.	1	-6	4	.	.	.
O=C1CC(Sc2nnnn2C2CCCCC2)C(=O)N1c1ccccc1 (stereo unspecified)	-10	12	5	5	1	-0.27	.	.
